Sampled rows, rich in hits. Any-hit rate of the full collection: about 4.5%.
OX1R antag-1 – antagonists of human orexin 1 receptor (OX1R). O43613. OX1R-expressing cells, FRET antagonist read-out. inhibition, % at 6.6 µM. 330,000 compounds, 1.8% hits; in the data active = inhibition mostly above about 38%, no sharp cut-off; inactive = mostly below about 40%;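 also: 0% = agonist challenge alone and 100% = reference antagonist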
TAAR1 antag – human TAAR1 antagonism. inhibition, % at 3 µM. 360,000 compounds, 1.5% hits. CHO RD-HGA16 TAAR1, Fluo-8 calcium fluorescence, antagonist. AID 624466;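 active = inhibition above a per-plate cutoff, the mean inhibition of test compounds on that plate plus 3 SD, cut at about 49% in these data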;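 also: 0% = DMSO plus EC80 beta-PEA response and 100% = DMSO alone without agonist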
Target sequence (Q96RJ0 whole entry, looked up): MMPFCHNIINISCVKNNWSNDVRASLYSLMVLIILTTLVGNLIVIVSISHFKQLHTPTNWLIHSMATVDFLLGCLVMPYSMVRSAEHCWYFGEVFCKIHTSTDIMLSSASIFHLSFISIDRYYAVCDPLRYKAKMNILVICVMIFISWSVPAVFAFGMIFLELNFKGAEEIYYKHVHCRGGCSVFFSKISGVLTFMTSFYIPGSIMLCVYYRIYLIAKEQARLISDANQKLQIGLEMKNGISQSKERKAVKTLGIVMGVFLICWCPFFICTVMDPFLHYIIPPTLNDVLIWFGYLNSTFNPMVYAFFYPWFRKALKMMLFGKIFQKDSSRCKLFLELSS
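System: CHO RD-HGA16 cells bearing hTAAR1. Reagent: EC80 β-phenethylamine stimulus. Schedule: seeding 17-24 h prior, 75-min 37 °C, 30-min RT dye loading. Signal: Fluo-8 intracellular calcium dye fluorescence, real-time kinetic reads. Read-out: % inhibition from peak post-agonist over basal fluorescence ratio. Benchmarks: vehicle wells and EC80 agonist wells. Replicates: n of 1.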
OX1R antag-2 – antagonists of human orexin 1 receptor. O43613. CHO/OX1R cells, Fluo-8 calcium fluorescence, orexin A. inhibition, % at 5 µM. 330,000 compounds, 0.43% hits. AID 434989;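 active = inhibition above its plate's threshold, mean inhibition of all tested compounds on the plate plus 3 SD, cut at about 37% in these data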;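 also: 0% = orexin A challenge wells and 100% = SB-334867-A antagonist wells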
TAAR1 agonist – human TAAR1 agonism | AID 624467 | activation, % at 3 µM | CHO RD-HGA16 TAAR1, Fluo-8 calcium fluorescence; vehicle wells 0%, saturating PEA agonist 100% | Q96RJ0 | 360,000 compounds, 0.99% hits;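 active = activation above the mean activation of all test compounds in the run plus 3 SD, cut at about 38% in these data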
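Test system: RD-HGA16 (CHO) cells co-expressing Gα16 and hTAAR1 / Benchmarks: DMSO vehicle as 0%, PEA at EC100 as 100% / Repeats: no replicates (n 1) / Measure: % activation from peak over basal fluorescence ratio, DMSO-to-PEA scaled / Timing: 17-24 h plating, Fluo-8 75 min 37 °C, 30 min RT / Technique: kinetic Fluo-8 calcium fluorescence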
CHO parental Ca – signal in parental CHO cells, OX1R antagonist counter-screen; parental CHO-K1, ATP-induced calcium, Fluo-8 fluorescence; 330,000 compounds, 0.63% hits; inhibition, % at 5.6 µM;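 active = inhibition above that plate's mean sample inhibition plus 3 SD, cut at about 26% in these data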;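 also: 0% = ATP-challenged DMSO wells and 100% = DMSO wells without ATP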
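test system = CHO parental line | reagent = ATP stimulus | measured by = intracellular calcium via Fluo-8 no-wash fluorescent dye | control set = ATP and no-ATP DMSO wells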
GPR7 antag – blocks human GPR7 receptor signaling | GPR7-expressing cells, fluorescence antagonist assay | inhibition, % at 4.4 µM | 290,000 compounds, 1.1% hits; in the data active = inhibition above about 16%, passing the limit was not always enough;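 also: cells stimulated with the agonist NPW; 0% = agonist with vehicle and 100% = vehicle without agonist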
TAAR1 nonsel count – nonselective antagonist in TAAR1 antagonist counter-screen; shares compounds with TAAR1 antag; AID 651780; inhibition, % at 3 µM; 2,400 compounds, 77% hits; counterscreen cell line, calcium fluorescence, antagonist mode; in the data active = inhibition above about 22%;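 also: CHO-Ga16 host cells stimulated with ATP at an EC80 level; 0% = agonist EC80 plus vehicle and 100% = vehicle without agonist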
TAAR1 antag conf – confirmation of human TAAR1 antagonists. shares compounds with TAAR1 antag. TAAR1-expressing cells, fluorescence antagonist read-out. inhibition, % at 3 µM. 2,400 compounds, 40% hits. AID 651785; in the data active = inhibition above about 49%;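 also: CHO-Ga16 host cells challenged with agonist PEA near its EC80; 0% = agonist at EC80 plus vehicle and 100% = vehicle with no agonist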
Ga16 nonsel ag – nonselective Ga16 agonism, counter-screen | shares compounds with TAAR1 antag | Ga16-expressing cells, calcium fluorescence, agonist counterscreen | activation, % at 3 µM | 2,400 compounds, 18% hits | AID 651953; in the data active = activation above about 12%;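 also: 0% = vehicle wells and 100% = saturating stimulus response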
TAAR1 ag count – TAAR1 agonism, antagonist counter-screen; shares compounds with TAAR1 antag; hTAAR1 cell line, fluorescence activation, agonist mode; activation, % at 3 µM; 2,400 compounds, 2% hits; AID 651955; in the data active = activation above about 37%;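 also: CHO cells stably expressing TAAR1 with calcium dye readout; 0% = DMSO vehicle and 100% = full agonist response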
Numbers without * were called inactive; · = no result given.

SMILES | OX1R antag-1 | TAAR1 antag | OX1R antag-2 | TAAR1 agonist | CHO parental Ca | GPR7 antag | TAAR1 nonsel count | TAAR1 antag conf | Ga16 nonsel ag | TAAR1 ag count
NS(=O)(=O)c1ccc(CCNC(=O)CSc2ccccc2)cc1 | 16 | 17 | 6 | -1 | 10 | 1 | · | · | · | ·
CC(C)(C)c1ccc(C(=O)N2CCC(=O)N([C@H](COCc3ccccc3)Cc3ccccc3)CC2)cc1 | · | 71* | · | 8 | · | · | 27* | 50* | 8 | 9
C=CCOC(=O)/C=C/C(=O)NC(N)=O | 2 | -20 | -9 | 2 | -4 | -7 | · | · | · | ·
CC(C)(Cc1ccc(O)cc1)NC(=O)CC(=O)N/N=C/c1ccc(Cl)cc1 | 11 | 74* | -11 | 29 | -20 | 13 | 21 | 80* | 4 | 43*
CC1(C)N=C(SCC(=O)Nc2ccccc2)C(c2ccc(Cl)cc2)=N1 | 38 | 54* | -16 | 8 | -10 | -1 | 20 | 22 | 7 | 2
CCNC(=S)N/N=C/c1cc(C)n(-c2ccc(Cl)cc2)c1C | 15 | 101* | -17 | 11 | -30 | 1 | 12 | 77* | 8 | 24
C[C@@H]1ON(C)[C@H]2C[C@H]3c4[nH]c5cccc(-c6ccc7c(c6)OCO7)c5c4CCN3C(=O)[C@@H]12 | · | 56* | · | 9 | · | · | 23* | 40 | 7 | 10
CCOc1ccc(S(=O)(=O)N(CC(=O)NCc2cccnc2)c2ccc(F)cc2)cc1 | 5 | 65* | -36 | 20 | -16 | -13 | 29* | 49* | 13* | 16
O=C(c1ccc(N2CN(C(=O)c3ccco3)c3nc4ccccc4nc32)cc1)N1CCOCC1 | 17 | 53* | 6 | 26 | -19 | -19 | 21 | 43 | 10 | 9
CC(C)c1ccc(-c2csc3nc[nH]c(=O)c23)cc1 | 9 | 0 | -23 | 3 | -8 | -23 | · | · | · | ·
COc1ccc(C(C(=O)NCC2CCCO2)N(Cc2cccs2)C(=O)c2snc(C(N)=O)c2N)cc1OC (stereo not drawn) | 16 | 55* | -20 | 23 | -19 | 2 | 25* | 44 | 9 | 15
COc1ccc(Br)cc1CN1CCN(S(=O)(=O)Cc2ccccc2)CC1 | 31 | 56* | -34 | 0 | -19 | -2 | 5 | 37 | 5 | 12
CC[C@]12c3[nH]c4ccc(OC)cc4c3CCN1C(=O)C(CC(=O)NCCCN(C)C)C[C@@H]2C(=O)N1CCN(C(=O)c2ccco2)CC1 (stereo partly drawn) | 2 | -21 | 4 | 1 | 3 | · | · | · | · | ·
CCOC(=O)c1c2c3c(cccc3n(C)c1=O)C(=O)c1ccccc1-2 | 27 | 32 | -30 | 10 | -27 | 8 | · | · | · | ·
NC(=O)c1ccc(N2CCN(c3ccccc3O)CC2)c([N+](=O)[O-])c1 | 30 | 1 | 1 | 11 | 8 | 16 | · | · | · | ·
COc1ccc(CCN2C(=O)c3[nH]nc(-c4ccccc4O)c3C2c2cccc(Cl)c2)cc1 (stereo not drawn) | 9 | 59* | -40 | 12 | -10 | -12 | 19 | 40 | 8 | 12
C[C@@H]1CN(c2ccc(N3CCNC[C@@H]3C)cc2C#N)CCN1Cc1ccccc1 | · | -1 | · | 4 | · | · | · | · | · | ·
O=C(NNC(=S)Nc1ccc(F)cc1)c1cccc([N+](=O)[O-])c1 | 13 | 6 | -1 | 4 | -10 | -7 | · | · | · | ·

Screening results from PubChem.
